This is an account of results in ChEMBL document CHEMBL4354825, “Design and Synthesis of Basic Selective Estrogen Receptor Degraders for Endocrine Therapy Resistant Breast Cancer” (J Med Chem, 2019).

In one data set the target is T1, Estrogen receptor (Homo sapiens, UniProt P03372).
T1 sequence (P03372 whole entry): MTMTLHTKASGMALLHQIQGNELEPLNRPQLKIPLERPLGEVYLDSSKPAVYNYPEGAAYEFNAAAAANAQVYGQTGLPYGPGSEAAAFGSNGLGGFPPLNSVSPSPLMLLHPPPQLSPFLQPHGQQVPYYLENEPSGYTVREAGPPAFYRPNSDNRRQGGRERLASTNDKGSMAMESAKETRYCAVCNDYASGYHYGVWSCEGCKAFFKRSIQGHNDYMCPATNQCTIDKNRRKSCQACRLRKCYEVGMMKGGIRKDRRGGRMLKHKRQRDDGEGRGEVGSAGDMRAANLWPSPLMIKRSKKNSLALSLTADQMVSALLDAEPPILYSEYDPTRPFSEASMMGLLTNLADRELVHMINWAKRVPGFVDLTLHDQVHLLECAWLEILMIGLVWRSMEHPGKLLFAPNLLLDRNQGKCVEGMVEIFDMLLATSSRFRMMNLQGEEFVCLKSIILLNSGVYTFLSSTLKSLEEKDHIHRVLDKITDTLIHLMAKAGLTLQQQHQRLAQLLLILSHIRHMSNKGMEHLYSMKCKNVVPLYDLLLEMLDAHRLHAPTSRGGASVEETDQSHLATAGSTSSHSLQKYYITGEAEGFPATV
As to the kind of experiment: Inhibition of ERalpha in human MCF7:WS8 cells assessed as increase in degradation of ERalpha incubated for 24 hrs by In-Cell Western assay. The data set is classed as cell-based. The method, boiled down:
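MCF7:WS8 cells were estrogen-stripped for 2 days and plated at 2.5 × 10^4 per well. ERα was detected by in-cell western (H10 antibody), with signal normalized to CellTag 700.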

The nature of data set [1]: Drug concentration in C57BL/6 mouse brain at 100 mg/kg, po measured after 2 hrs by LC/MS-MS analysis. The data set is classed as ADME, organism-based. The conditions noted are these: read-out: Drug uptake. A digest of the protocol: (§1)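 PK screen in female C57BL/6 mice (N = 3 per time point). Dosed by gavage at 100 mg/kg in HPβD/PEG-400. Plasma and brain were taken from perfused mice at 30 and 120 min. Quantified by LC-MS/MS in MRM mode, with standard curves in each matrix and a common internal standard. Values are mean and s.d.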

Data set [2] is described as follows: Tmax in C57BL/6 mouse brain at 50 mg/kg, po measured upto 24 hrs by LC-MS/MS analysis. The format is ADME, organism-based. The conditions noted are these: in vivo. The method, boiled down:
(§2)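 Full PK run by a contract lab. Dosing was 50 mg/kg p.o. in water and 10% SBE-β-CD/PEG-400 (9:1 v/v), and 5 mg/kg i.v. Sampling at 0.25, 0.5, 1, 2, 4, 8 and 24 h (N = 5). Plasma samples were diluted in 50% acetonitrile and quantified by LC-MS/MS against standards serially diluted in 50% acetonitrile. Brain was also sampled after the oral dose.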

A short description of data set [3]: MRT (0 to infinity) in CD-1 mouse at 5 mg/kg, iv measured upto 24 hrs by LC-MS/MS analysis. The conditions noted are these: in vivo.
Data set [4] can be described thus: Tmax in CD-1 mouse plasma at 50 mg/kg, po measured upto 24 hrs by LC-MS/MS analysis. The conditions noted are these: in vivo.
Data set [5] in a line: AUClast in C57BL/6 mouse brain at 50 mg/kg, po measured upto 24 hrs by LC-MS/MS analysis. The data set is classed as ADME, organism-based. Details: dose 50 mg/kg, time < 24 hr, route oral. The note with it: in vivo. The method, boiled down: as §2
Data set [6] is described as follows: AUClast in CD-1 mouse plasma at 50 mg/kg, po measured upto 24 hrs by LC-MS/MS analysis. The conditions noted are these: in vivo.
Data set [7] in a line: Cmax in C57BL/6 mouse at 5 mg/kg, iv measured upto 24 hrs by LC-MS/MS analysis. The format is ADME, organism-based. Details: dose 5 mg/kg, route intravenous. The conditions noted are these: in vivo. The method, boiled down:
as §2

Data set [8] is described as follows: Oral bioavailability in C57BL/6 mouse at 50 mg/kg measured upto 24 hrs by LC-MS/MS analysis. The data set is classed as ADME, organism-based. The conditions noted are these: in vivo. A digest of the protocol:
as §2

In data set [9] the target is T2, Estrogen receptor (Homo sapiens) (UniProt P03372).
T2 sequence (whole entry): T1 sequence (P03372 whole entry)
As to the kind of experiment: Inhibition of ERalpha in human MCF7:WS8 cells assessed as increase in degradation of ERalpha incubated for 24 hrs by In-Cell Western assay relative to control. The format is cell-based. The method, boiled down:
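MCF7:WS8 cells were estrogen-stripped for 2 days and plated at 2.5 × 10^4 per well. After 48 h they were treated for 24 h. ERα was detected by in-cell western (H10 antibody), with signal normalized to CellTag 700.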

For the next data set, the system named is Mus musculus. As to the kind of experiment: In vivo degradation of ERalpha in C57BL/6 mouse at 50 mg/kg, po measured after 7 hrs by Western blot analysis. The format is functional, organism-based. The method, boiled down: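 Female C57BL/6J mice aged 9–12 weeks were dosed at 50 mg/kg p.o. in PEG 400/10% HPCD (1:9 v/v). Regimens were a single dose with sacrifice at 5 h, or 3 daily doses with sacrifice 5 h (n = 5) or 7 h (n = 6) after the last dose. Ovaries and uterus were homogenized, 20 μg protein was run by SDS-PAGE, and the blot was probed for ERα and normalized to β-actin.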
On the technique in general: A western blot detects proteins with antibodies after separation by electrophoresis.

Data set [10] can be described thus: AUClast/D in C57BL/6 mouse plasma at 50 mg/kg, po measured upto 24 hrs by LC-MS/MS analysis. The conditions noted are these: in vivo. The format is ADME, organism-based. A digest of the protocol:
as §2

The nature of data set [11]: Plasma concentration in C57BL/6 mouse at 100 mg/kg, po measured after 2 hrs by LC/MS-MS analysis. The data set is classed as ADME, organism-based. A digest of the protocol:
as §1

Data set [12] is described as follows: Half life in C57BL/6 mouse at 5 mg/kg, iv measured upto 24 hrs by LC-MS/MS analysis. The data set is classed as ADME, organism-based. The conditions noted are these: in vivo. A digest of the protocol:
as §2

Data set [13] can be described thus: Cmax in C57BL/6 mouse brain at 50 mg/kg, po measured upto 24 hrs by LC-MS/MS analysis. The conditions noted are these: in vivo. On the set-up: dose 50 mg/kg, route oral. The data set is classed as ADME, organism-based. The method, boiled down:
as §2

The species named for another data set is Homo sapiens. Description: Cytotoxicity against human MCF7:WS8 3D spheroid cells assessed as reduction in tumor spheroid size at 10 nM incubated for 14 days.
A short description of data set [14]: Antiproliferative activity against human MCF7:5C cells assessed as reduction in cell viability incubated for 7 days by Hoechst 33258 dye based assay relative to control. The data set is classed as functional. The conditions noted are these: 168 h. A digest of the protocol:
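Cells were seeded at 5000 per well; MCF7:WS8 had been estrogen-stripped for 2 days first. Compounds were serially diluted in DMSO, with 0.01% DMSO as vehicle. The medium was removed on day 5 (MCF7:WS8) or day 7 (MCF7:5C), and cells were lysed by freezing at −80 °C overnight. DNA was measured by Hoechst 33258 fluorescence. Maximum efficacy was normalized to vehicle (0%) and no cells (100%); at least three biological replicates.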

The nature of a further data set: cells. The note with it: Homo sapiens, MCF7:5C, 168 h, read-out: pIC50 (converted).
The nature of data set [15]: AUClast in C57BL/6 mouse at 5 mg/kg, iv measured upto 24 hrs by LC-MS/MS analysis. The format is ADME, organism-based. Details: time < 24 hr, dose 5 mg/kg, route intravenous. The note with it: in vivo. The method, boiled down:
as §2

Data set [16] in a line: Drug concentration in C57BL/6 mouse brain at 100 mg/kg, po measured after 0.5 hrs by LC/MS-MS analysis. The note with it: read-out: Drug uptake. The format is ADME, organism-based. The method, boiled down: as §1
A short description of data set [17]: AUC (0 to infinity) in C57BL/6 mouse brain at 50 mg/kg, po measured upto 24 hrs by LC-MS/MS analysis. The data set is classed as ADME, organism-based. The note with it: in vivo. Details: dose 50 mg/kg, route oral, time infinity. The method, boiled down:
as §2

Activity calls are given as the source filed them. The calls are words filed in the database; no cut-off is given here.

As for `Cc1cc(F)cc(C)c1C(=O)c1sc2cc(O)ccc2c1Oc1ccc(OC2CN(CCCF)C2)cc1`, the results for the IC50 on Estrogen receptor and in “cells” were 1.02 nM and 0.347 nM, respectively. The values for the concentration at 2 h in data set [1] and in data set [11] were 1250 nM and 2150 nM, respectively. Further, the time of peak concentration (Tmax) in [2] and in data set [4] was 1 h in each case. The compound further came in with an MRT in data set [3] of 1.07 h. For the same compound, the values for the AUClast in data set [5], in data set [6] and in data set [15] were 2106 ng·h/mL, 1678 ng·h/mL and 766 ng·h/mL, respectively. Moreover, the Cmax in data set [7] turned out to be 1590 ng/mL; in [13] it was 635 ng/mL. This compound also registered a F in [8] of 21.9%. The Efficacy in data set [9] stood at 92%. Besides, the result with Mus musculus and in the data set filed under Homo sapiens was Active. In data set [10], this compound displayed an AUClast/dose of 33.6 ng·h/mL. The compound further returned a t1/2 in data set [12] of 1.68 h. Further, the Emax in [14] worked out at 54%. In addition, the concentration at 0.5 h in data set [16] turned out to be 1630 nM. The compound further yielded an AUC in data set [17] of 3450 ng·h/mL.

What is called Tmax is the time from dosing to the highest level. Broadly, the MRT is a mean duration of stay, worked out from the concentration-time curve. As a reminder, the Cmax is the highest concentration seen after dosing. What is called AUC is concentration integrated over time. Higher therefore signals more exposure.
